Laboratory results: ChEMBL document CHEMBL1128257, “Chemically stable N-methyl-4-(alkylthio)cyclophosphamide derivatives as prodrugs of 4-hydroxycyclophosphamide” (J Med Chem, 1995)

What was measured:
Mus musculus [1] = assay: Percentage increased life span against L1210 leukemia cells in mice;(1.08 mmol/kg dosage); assay type: functional
Procedure, shortened: (§1)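 CDF1 mice (17–18 g) inoculated with L1210 lymphoid leukaemia cells per NIH protocol 1.100. A single 1.08 mmol/kg dose was given 24 h after inoculation. %ILS = (treated/control − 1) × 100 on survival times, with vehicle-treated mice as controls. Survivors beyond 30 days were counted separately.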

Mus musculus [2] = assay: Percentage increased life span against L1210 leukemia cells in mice (1.08 mmol/kg dosage); Toxic; assay type: toxicity, organism-based; procedure, shortened: as §1
CCRF-CEM [3] = assay: cytotoxicity against leukemia subpanel (CCRF-CEM); Experiment 2; assay type: functional; settings: Homo sapiens
Procedure, shortened: (§2)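 NCI 60 human tumour cell line screen. Compound dissolved in DMSO and tested at five concentrations (10^-4–10^-8 M). Growth followed over time as percent growth, with zero-time population set to zero. Value is log10 GI50, the log molar concentration giving 50% growth inhibition. Experiment 1 and Experiment 2 are separate runs.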

K562 [4] = assay: cytotoxicity against leukemia subpanel (K562); Experiment 2; assay type: functional; settings: Homo sapiens; procedure, shortened: as §2
DMS-273 [5] = assay: cytotoxicity against small cell lung cancer subpanel (DMS 273); Experiment 1; assay type: functional; settings: Homo sapiens; procedure, shortened: as §2
DMS-273 [6] = assay: cytotoxicity against small cell lung cancer subpanel (DMS 273); Experiment 2; assay type: functional; settings: Homo sapiens; procedure, shortened: as §2
DMS-114 [7] = assay: cytotoxicity against small cell lung cancer subpanel (DMS 114); Experiment 2; assay type: functional; settings: Homo sapiens; procedure, shortened: as §2
CCRF-CEM [8] = assay: cytotoxicity against leukemia subpanel (CCRF-CEM); Experiment 1; assay type: functional; settings: Homo sapiens; procedure, shortened: as §2
MOLT-4 [9] = assay: cytotoxicity against leukemia subpanel (MOLT-4); Experiment 2; assay type: functional; settings: Homo sapiens; procedure, shortened: as §2
HL-60 [10] = assay: cytotoxicity against leukemia subpanel (HL-60 (TB)); Experiment 1; assay type: functional; settings: Homo sapiens; procedure, shortened: as §2
DMS-114 [11] = assay: cytotoxicity against small cell lung cancer subpanel (DMS 114); Experiment 1; assay type: functional; settings: Homo sapiens; procedure, shortened: as §2
MOLT-4 [12] = assay: cytotoxicity against leukemia subpanel (MOLT-4); Experiment 1; assay type: functional; settings: Homo sapiens; procedure, shortened: as §2
SR [13] = assay: cytotoxicity against leukemia subpanel (SR); Experiment 1; assay type: functional; settings: Homo sapiens; procedure, shortened: as §2
SR [14] = assay: cytotoxicity against leukemia subpanel (SR); Experiment 2; assay type: functional; settings: Homo sapiens; procedure, shortened: as §2
[15] = MGDH represents the selectivity or relative sensitivity of the tumor cell panel to the drug.; Experiment 1; assay type: functional
Procedure, shortened: (§3)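 NCI 60-line screen, DMSO solutions at five concentrations (10^-4–10^-8 M). Log10 GI50 was found per line. MG MID is the calculated mean over all panels. Sensitivity is expressed as the log-scale difference of a line or subpanel from that mean. Experiment 1 and Experiment 2 are separate runs.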

RPMI-8226 [16] = assay: cytotoxicity against leukemia subpanel (RPMI-8226); Experiment 1; assay type: functional; settings: Homo sapiens; procedure, shortened: as §2
[17] = MGDH represents the selectivity or relative sensitivity of the tumor cell panel to the drug.; Experiment 2; assay type: functional; procedure, shortened: as §3
HL-60 [18] = assay: cytotoxicity against leukemia subpanel (HL-60 (TB)); Experiment 2; assay type: functional; settings: Homo sapiens; procedure, shortened: as §2
K562 [19] = assay: cytotoxicity against leukemia subpanel (K562); Experiment 1; assay type: functional; settings: Homo sapiens; procedure, shortened: as §2
RPMI-8226 [20] = assay: cytotoxicity against leukemia subpanel (RPMI-8226); Experiment 2; assay type: functional; settings: Homo sapiens; procedure, shortened: as §2

Row | Structure (SMILES) | ILS (Mus musculus [1]) | ILS (Mus musculus [2]) | GI50 (CCRF-CEM [3]) | GI50 (K562 [4]) | GI50 (DMS-273 [5]) | GI50 (DMS-273 [6]) | GI50 (DMS-114 [7]) | GI50 (CCRF-CEM [8]) | GI50 (MOLT-4 [9]) | GI50 (HL-60 [10]) | GI50 (DMS-114 [11]) | GI50 (MOLT-4 [12]) | GI50 (SR [13]) | GI50 (SR [14]) | MGDH GI50 [15] | GI50 (RPMI-8226 [16]) | MGDH GI50 [17] | GI50 (HL-60 [18]) | GI50 (K562 [19]) | GI50 (RPMI-8226 [20])
1 | O=P1(N(CCCl)CCCl)NCCCO1 (stereo unspecified) [CYCLOPHOSPHAMIDE ANHYDROUS] | >187% |  |  |  |  |  |  |  |  |  |  |  |  |  |  |  |  |  |  | 
2 | CN1C(OO)CCOP1(=O)N(CCCl)CCCl (stereo unspecified) |  | Toxic |  |  |  |  |  |  |  |  |  |  |  |  |  |  |  |  |  | 
3 | CCN(CC)C(=S)SC1CCOP(=O)(N(CCCl)CCCl)N1C (stereo unspecified) | >92% |  | 39.8 nM | 87.1 nM | 120 nM | 380 nM | 209 nM | 31.6 nM | 69.2 nM | 31.6 nM | 170 nM | 49 nM | 37.1 nM | 389 nM | 69.72 | 331 nM | 87.78 | 288 nM | 52.5 nM | 398 nM
